Test results published in ChEMBL document CHEMBL1139377, “Induced association of mu opioid (MOP) and type 2 cholecystokinin (CCK2) receptors by novel bivalent ligands” (J Med Chem, 2009).

How the values were obtained:
[1] = target: T1, Gastrin/cholecystokinin type B receptor (Homo sapiens, UniProt P32239); assay: Displacement of [125I]CCK-26-33 from CCK2 receptor expressed in CHO cells; assay type: cell-based
T1 sequence (P32239 whole entry): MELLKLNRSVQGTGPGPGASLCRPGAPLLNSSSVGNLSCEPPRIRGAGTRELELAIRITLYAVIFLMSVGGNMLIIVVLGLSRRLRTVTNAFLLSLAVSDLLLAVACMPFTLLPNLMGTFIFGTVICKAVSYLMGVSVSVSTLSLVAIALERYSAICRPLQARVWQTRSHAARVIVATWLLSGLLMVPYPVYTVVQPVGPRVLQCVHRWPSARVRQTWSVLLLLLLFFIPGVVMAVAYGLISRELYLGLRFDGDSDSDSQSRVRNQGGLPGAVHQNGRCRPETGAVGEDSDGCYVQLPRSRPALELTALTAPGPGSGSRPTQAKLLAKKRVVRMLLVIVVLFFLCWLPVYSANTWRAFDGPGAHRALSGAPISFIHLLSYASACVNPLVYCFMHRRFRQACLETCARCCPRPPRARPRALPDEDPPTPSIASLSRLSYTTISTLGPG
How it was run: (§1)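 CHO-K1 cell lines stably expressing CCK2 receptor alone or with MOP receptor; receptor-enriched membranes from density gradient centrifugation. (1-5 pM) and increasing concentrations of unlabeled ligand, 90 min, room temperature, KRH pH 7.4 with 0.2% BSA and soybean trypsin inhibitor. Filtration, gamma counting; nonsaturable binding with 1 μM CCK. Ki from LIGAND analysis; 3-5 independent experiments.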

[2] = target: T2, Gastrin/cholecystokinin type B receptor (Homo sapiens) (UniProt P32239); assay: Binding affinity to CCK2 receptor expressed in CHO cells assessed per mg of protein; assay type: cell-based
T2 sequence (whole entry): T1 sequence (P32239 whole entry)
How it was run: (§2)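 Membranes came from CHO-K1 cells stably expressing CCK2 receptor alone or with MOP receptor. They were incubated with 125I-D-Tyr-Gly-[(Nle28,31)CCK-26-33] (1-5 pM) plus increasing unlabeled ligand for 90 min at room temperature in KRH, pH 7.4, with 0.2% BSA and soybean trypsin inhibitor. Nonspecific binding was set with 1 μM CCK. Bound ligand was filtered and gamma counted; Ki and Bmax (pmol/mg protein) were taken from LIGAND analysis. Mean±S.E.M., 3-5 experiments.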

[3] = target: T3, Mu-type opioid receptor (Homo sapiens, UniProt P35372); assay: Displacement of [3H]DAMGO from mu opioid receptor expressed in CHO cells; assay type: cell-based
T3 sequence (P35372 whole entry): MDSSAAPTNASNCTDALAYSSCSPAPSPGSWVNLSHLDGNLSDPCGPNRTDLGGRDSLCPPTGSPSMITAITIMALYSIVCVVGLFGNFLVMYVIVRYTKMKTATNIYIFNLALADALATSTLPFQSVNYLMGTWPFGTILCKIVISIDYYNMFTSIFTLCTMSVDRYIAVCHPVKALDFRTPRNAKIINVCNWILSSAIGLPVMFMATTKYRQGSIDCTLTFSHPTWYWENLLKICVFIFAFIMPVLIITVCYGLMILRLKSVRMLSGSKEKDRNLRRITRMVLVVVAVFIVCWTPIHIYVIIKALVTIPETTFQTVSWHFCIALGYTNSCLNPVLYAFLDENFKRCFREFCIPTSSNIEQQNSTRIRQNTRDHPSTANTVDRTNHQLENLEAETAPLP
How it was run: (§3)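 Membranes came from CHO cells stably expressing MOP receptor alone or with CCK2 receptor. They were incubated with [3H]DAMGO (0.4 nM) plus increasing unlabeled ligand for 2 h at room temperature in KRH, pH 7.4, with 0.2% BSA and soybean trypsin inhibitor. Nonspecific binding was set with 1 μM DAMGO. Samples were filtered on PEI-soaked GF/C and scintillation counted; Ki and Bmax (pmol/mg protein) came from LIGAND analysis. Mean±S.E.M., 3-5 experiments.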

[4] = target: T3, Mu-type opioid receptor; assay: Binding affinity to mu opioid receptor expressed in CHO cells assessed per mg of protein; assay type: cell-based; how it was run: as §3
[5] = target: T1, Gastrin/cholecystokinin type B receptor; assay: Displacement of [125I]CCK-26-33 from CCK2R-MOPR coexpressed in CHO cells; assay type: cell-based; how it was run: as §1
[6] = target: T2, Gastrin/cholecystokinin type B receptor (Homo sapiens); assay: Binding affinity to CCK2R-MOPR coexpressed in CHO cells assessed per mg of protein by [125I] CCK-26-33 displacement assay; assay type: cell-based; how it was run: as §2
[7] = target: T1, Gastrin/cholecystokinin type B receptor; assay: Activity at CCK2R-MOPR coexpressed in CHO cells co-transfected with delta-6-Galphaqi4-myr assessed as intracellular calcium release by FLIPR; assay type: functional, cell-based
How it was run: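 CHO cells stably expressing CCK2R were grown to 90% confluence, then transiently co-transfected by lipofectamine with MOPR and chimeric Gqi4-myr constructs. After 24 h they were seeded into 96-well plates and used the next day. Ca2+ mobilization was read with a FLIPR calcium kit on a FlexStation3, giving EC50 (nM); number of runs in parentheses.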

[8] = test system: Mus musculus; assay: Antinociceptive activity in icv dosed ICR mouse by tail flick assay; assay type: functional
How it was run: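 Male ICR mice (17-25 g) received i.c.v. injections (5 μL, under 1% DMSO) while conscious. Radiant-heat tail flick was measured at peak time from a 10-60 min time course, expressed as %MPE. At least three groups of 8-10 mice per dose-response, each mouse used once. ED50 (pmol/mouse) with 95% CI came from nonlinear regression.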

[9] = test system: Mus musculus; assay: Antinociceptive activity in icv dosed ICR mouse after 24 hrs by tail flick assay; assay type: functional
How it was run: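 24 h tolerance in male ICR mice: the day-1 ED80 i.c.v. dose (5 μL, under 1% DMSO) was given again 24 h later to the same mouse, after confirming antinociception had returned to baseline. Radiant-heat tail flick was read at peak time (10-20 min) and expressed as %MPE.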

Row | Structure (SMILES) | Ki [1] [nM] | Bmax [2] [pmol] | Ki ([3]; read-out: Ki) [nM] | Bmax [4] [pmol] | Ki [5] [nM] | Bmax [6] [pmol] | EC50 [7] [nM] | ED50 [8] [pmol] | ED50 [9] [pmol] | Ki ([3]; cho)
1 | CN1C(=O)[C@H](NC(=O)Nc2cccc(OCCNC(=O)COCC(=O)NCCNC(=O)COCC(=O)N[C@H]3CC[C@@]4(O)[C@H]5Cc6cc(O)cc7c6[C@@]4(CCN5C)[C@H]3O7)c2)N=C(c2ccccc2)c2ccccc21 | 71 | 10.3 | 5.7 | 7.7 | 33 | 12.4 | 119 | 390 | 71.29 | 
2 | CN1C(=O)[C@H](NC(=O)Nc2cccc(OCCNC(=O)COCC(=O)N[C@H]3CC[C@@]4(O)[C@H]5Cc6cc(O)cc7c6[C@@]4(CCN5C)[C@H]3O7)c2)N=C(c2ccccc2)c2ccccc21 | 223 | 14 | 24.1 | 12.4 | 210 | 9.3 |  | 3036 | 57.31 | 
3 | CN1C(=O)[C@H](NC(=O)Nc2cccc(OCCNC(=O)COCC(=O)NNC(=O)COCC(=O)N[C@H]3CC[C@@]4(O)[C@H]5Cc6cc(O)cc7c6[C@@]4(CCN5C)[C@H]3O7)c2)N=C(c2ccccc2)c2ccccc21 | 356 | 16 | 8.3 | 9.8 | 57 | 9.5 |  | 47.41 | 84.45 | 
4 | C[C@@H](NC(=O)[C@@H](N)Cc1ccc(O)cc1)C(=O)NCC(=O)N(C)[C@@H](Cc1ccccc1)C(=O)NCCO [DAMGO] |  |  |  | 9.2 |  |  | 2.66 |  |  | 
5 | CNC(=O)COCC(=O)NCCCCCCNC(=O)COCC(=O)NCCOc1cccc(NC(=O)N[C@@H]2N=C(c3ccccc3)c3ccccc3N(C)C2=O)c1 |  | 16 |  |  |  | 9.5 | < 10000 |  |  | 
6 | CN1C(=O)[C@H](NC(=O)Nc2cccc(OCCNC(=O)COCC(=O)NCCCCCCNC(=O)COCC(=O)N[C@H]3CC[C@@]4(O)[C@H]5Cc6cc(O)cc7c6[C@@]4(CCN5C)[C@H]3O7)c2)N=C(c2ccccc2)c2ccccc21 | 260 | 18.5 | 29.4 | 7.4 | 77 | 10.9 |  | 2020 | 64.33 | 
7 | Cc1cccc(NC(=O)N[C@@H]2N=C(c3ccccc3)c3ccccc3N(C)C2=O)c1 |  | 14.4 |  |  |  | 9.1 |  |  |  | 
8 | CNC(=O)COCC(=O)NCCCCNC(=O)COCC(=O)N[C@H]1CC[C@@]2(O)[C@H]3Cc4cc(O)cc5c4[C@@]2(CCN3C)[C@H]1O5 |  |  |  | 9.3 |  |  | 572 | 51.93 | 40.74 | 29.8
